Measurements published in the RNAGym collection of RNA variant scans (doi:10.1126/science.aae0568).
Fewer inactive variants are shown than the library holds.

B1: tRNA (parent)
chain: GUUCCGUUGGCGUAAUGGUAACGCGUCUCCCUCCUAAGGAGAAGACUGCGGGUUCGAGUCCCGUACGGAACG

Variants of: B1
Assay: yeast fitness relative to wild type (ratio to wild type); higher = fitter; tRNA-Arg(CCU), competitive growth, 37 C, YPD
Outline: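 For this measurement, the tRNA-Arg(CCU) gene was varied by chemical synthesis at a 3% per-site mutation rate across 69 sites, and each variant was placed at the native genomic locus in Saccharomyces cerevisiae. The pooled strains went through a 24-hour competition in YPD at 37°C in six parallel replicates, with amplicons from start and end populations read by 100-nucleotide paired-end sequencing. Darwinian fitness relative to wild type followed from the change in each genotype's frequency. Genotypes needed ≥ 100 starting reads, and estimates < 0.5 were set to 0.5.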

Variant	yeast fitness
A20C C27U A37C A42G C66U	≤ 0.5
A20G C31U A42U C46U A65C	≤ 0.5
A20G U47A U53A	≤ 0.5
A20G G25C C33U C49A U53A G67A	≤ 0.5
A20C U28C C30A G44C A45G C55A G63C	≤ 0.5
A20G C27U A37U	≤ 0.5
A20G C61A	0.706
A20C G44A	0.778
A20G C31G C60G G63C	≤ 0.5
A20C G67C A69G	0.539
A20C G44C A70U	0.573
A20C C24G C33G	≤ 0.5
A20G C29A C34G A42C C49G G68A	≤ 0.5
A20G C22U U53A	≤ 0.5
A20G U26C G39A G50A	≤ 0.5
A20U A36C C60A	≤ 0.5
A20G C29A A65C	0.544
A20C G48A	0.908
A20G G38U A43C A57U	≤ 0.5
A20G C34A A42U G58A C62U G63A	0.583
A20G G44A C62U	0.628
A20G C27U C66U	0.689
A20G C66A	0.635
A20G C31A G68A	0.575

Variant	yeast fitness
A20C C62A G68C	≤ 0.5
A20G C24G C27U A40C	0.532
A20G C60A C61G	≤ 0.5
A20C C30G A40G	≤ 0.5
A20G U54G C66G	≤ 0.5
A20G A40C A42U A43C G48A C66U	0.532
A20G C24U C31A G68C	≤ 0.5
A20G C24U G52A A57G C66U	≤ 0.5
A20C C34G A43U	≤ 0.5
A20C C34A G56C	≤ 0.5
A20G A21G C22U	0.564
A20G A36G A37U	≤ 0.5
A20C U28G A69C	0.714
A20G C24U G68C	0.573
A20G C30A A69C	0.752
A20C C29U U32A C62U A70U	≤ 0.5
A20G U47C	0.947
A20C C34A A37G C46A A70C	≤ 0.5
A20G A37C G68A	0.515
A20G A37G G38A C55U U59G	0.563
A20U A21U C31G C55A C66U	≤ 0.5
A20G C22U G67U	0.559
A20C C22U A43U	0.584
A20G C60A U64A C66U	≤ 0.5

Variant	yeast fitness
A20C C46G	1.02
A20C G48A C49A	0.557
A20G U32A A43C U53G	0.607
A20C C30A C55G	0.557
A20C C30A C55A	0.571
A20G G41A	1.2
A20G G41C	1.01
A20C G44C G48A G51A	≤ 0.5
A20G A36U C55G	≤ 0.5
A20C C30A C55A G67A	0.534
A20C C30U C61A	≤ 0.5
A20G A42G G58A	0.806
A20G C34A A57U	≤ 0.5
A20C C34G C66U	≤ 0.5
A20G A65G	0.986
A20U A21C C27A G41A	≤ 0.5
A20G A42G	0.969
A20G A42C	1.05
A20C C33A A70G	0.592
A20G C31U A69C	0.833
A20G C27G A36G	0.504
A20G A40G	0.888
A20C C30U	0.903
A20G C49U U53G A65G	≤ 0.5

Variant	yeast fitness
A20C U28C A40U	0.971
A20G C60G C66G A69G	0.554
A20C C29U C49G G63C C66G	≤ 0.5
A20G C27U C49U A57G	≤ 0.5
A20C C31A U59C	0.599
A20C G25C C33A C55A	≤ 0.5
A20C G63A	0.843
A20C G44A C46U A69C	0.698
A20G C34G A37C C66U	≤ 0.5
A20G C34G G41C	≤ 0.5
A20G C30U A45G	0.524
A20G U53C	0.682
A20C C27U A40C	0.63
A20G G25C	0.985
A20G G25A	0.904
A20G C55G C61U	0.534
A20G A37C	0.929
A20G A37U	0.795
A20G G56C	0.61
A20G A40G A57U A65G	≤ 0.5
A20U A36U G44C	≤ 0.5
A20C C55U C66G	≤ 0.5
A20C C34U C60A C66U A70U	≤ 0.5
A20G C33U G52A G63A	0.707

Variant	yeast fitness
A20C C29G A65U	0.51
A20G C27U U28G G68A	≤ 0.5
A20C C24G A37G	≤ 0.5
A20G A21G C29G C46G G52A	≤ 0.5
A20G C27A A40G C46G C62G	≤ 0.5
A20C C24G C29G A37G C66G	≤ 0.5
A20C C60G C62U	≤ 0.5
A20G A36C G48C U53C A70C	≤ 0.5
A20G C27A C31A C61U	≤ 0.5
A20G A37C G39A A65U A70C	≤ 0.5
A20G C46U G63A	0.82
A20G C24A C29G A37U G39A U47C	≤ 0.5
A20U A36G G67C A69C	≤ 0.5
A20G C62U	1.05
A20G G51C G67A	0.534
A20G C31G A70G	0.715
A20C C34A A37G C62U C66U	0.554
A20G U54C	0.719
A20U A21G C29G C49G G63C	≤ 0.5
A20C C34U	0.65
A20C C34G	0.527
A20G C46U G50C C61A	0.572
A20U A21G	0.947
A20U A21C	0.651

Variant	yeast fitness
A20G C27G U47G C62U A65U	≤ 0.5
A20C C22U C66U	0.622
A20C G25C G44C G58A G68C	≤ 0.5
A20U A21U C33G U35G G50U G68A	0.637
A20C C24G	0.679
A20C G23A C55G C60A	0.561
A20C G52A G68A	≤ 0.5
A20G C33U C61G G68C	≤ 0.5
A20G U47C U54G C66G	≤ 0.5
A20G A43G A65U	0.596
A20G C30A C31U A45C C55G	≤ 0.5
A20C G25C A40C A43C C55A C61G C66G	≤ 0.5
A20C G52A	0.705
A20U A37U U59C	0.675
A20G U35G A65U	≤ 0.5
A20G U53C C55A	≤ 0.5
A20G U26A A70U	0.717
A20C C27U C55U	0.76
A20G C22A A37C A65G	≤ 0.5
A20C C24A G56A C62U A70C	0.588
A20C C29U G50C U59G C62U G68A	0.567
A20G U59A A70C	0.646
A20C C49A G52A C61U	≤ 0.5
A20C C29G G52A	≤ 0.5

Variant	yeast fitness
A20C U26A C61A A65U	0.555
A20C G44C C61U	0.56
A20G U35A A37G A43U A45C	≤ 0.5
A20G G23C G50A	≤ 0.5
A20G U26C A65C	0.704
A20C U64G	0.746
A20G C24G C27U C62A C66A	≤ 0.5
A20G U35C G63A A70U	≤ 0.5
A20U A36G A70U	0.626
A20G G23C C31U C46G	0.526
A20G C34G A43U C66U	0.546
A20G C60G G68A	≤ 0.5
A20G C29G	0.609
A20G C34A	0.69
A20C U35A A36G G44C G68U	≤ 0.5
A20G A43C	1.09
A20G A43G	1.07
A20G G67A	0.95
A20C G38A A57U	≤ 0.5
A20C C24G C27A G51C C61U	0.586
A20G A36C C49G C61G C62G	≤ 0.5
A20G C34G G41C G52A	≤ 0.5
A20G C27G U35G	≤ 0.5
